Substrate in data set [1]: NCCc1ccc(O)cc1
The experiment in a line: Activity of human recombinant MAO-B expressed in baculovirus infected BTI-TN-5B1-4 insect cells assessed as hydrogen peroxide production after 15 mins by fluorimetric method. Put shortly: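 Microsomal hMAO-B (specific activity 22 nmol p-tyramine/min/mg protein), adjusted to oxidize 165 pmol p-tyramine/min in controls. It was preincubated 15 min at 37 °C with drug in 0.05 M sodium phosphate pH 7.4, then started with 1 mM p-tyramine (final). Resorufin fluorescence (ex 545/em 590) from Amplex Red/peroxidase was read over 15 min at 37 °C, in the dark. Controls used DMSO vehicle.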

Substrate in data set [2]: NCCc1ccc(O)cc1
In words: Activity of human recombinant MAO-A expressed in baculovirus infected BTI-TN-5B1-4 insect cells assessed as hydrogen peroxide production after 15 mins by fluorimetric method. In short, it runs like this:
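Microsomal hMAO-A (specific activity 150 nmol p-tyramine/min/mg protein), dosed to oxidize 165 pmol p-tyramine/min in controls. It was preincubated 15 min at 37 °C in 0.05 M sodium phosphate pH 7.4 with test drug, then started with 1 mM p-tyramine (final). H2O2 was read as Amplex Red/peroxidase resorufin fluorescence (ex 545/em 590) over 15 min at 37 °C, in the dark.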

The record followed here is ChEMBL document CHEMBL1932930, “Synthesis and biological assessment of novel 2-thiazolylhydrazones and computational analysis of their recognition by monoamine oxidase B” (Eur J Med Chem, 2012).

B1: Amine oxidase [flavin-containing] B (Homo sapiens) (protein)
chain: MSNKCDVVVVGGGISGMAAAKLLHDSGLNVVVLEARDRVGGRTYTLRNQKVKYVDLGGSYVGPTQNRILRLAKELGLETYKVNEVERLIHHVKGKSYPFRGPFPPVWNPITYLDHNNFWRTMDDMGREIPSDAPWKAPLAEEWDNMTMKELLDKLCWTESAKQLATLFVNLCVTAETHEVSALWFLWYVKQCGGTTRIISTTNGGQERKFVGGSGQVSERIMDLLGDRVKLERPVIYIDQTRENVLVETLNHEMYEAKYVISAIPPTLGMKIHFNPPLPMMRNQMITRVPLGSVIKCIVYYKEPFWRKKDYCGTMIIDGEEAPVAYTLDDTKPEGNYAAIMGFILAHKARKLARLTKEERLKKLCELYAKVLGSLEALEPVHYEEKNWCEEQYSGGCYTTYFPPGILTQYGRVLRQPVDRIYFAGTETATHWSGYMEGAVEAGERAAREILHAMGKIPEDEIWQSEPESVDVPAQPITTTFLERHLPSVPGLLRLIGLTTIFSATALGFLAHKRGLLVRV
By Km is commonly meant the concentration of substrate that gives half-maximal velocity. What is called Vmax is the top rate of the reaction or transport when substrate is in excess. B1: in data set [1], the Km worked out at 105 µM and the Vmax turned out to be 0.0289 µmol/min/mg.

B2: Amine oxidase [flavin-containing] A (Homo sapiens) (protein)
chain: MENQEKASIAGHMFDVVVIGGGISGLSAAKLLTEYGVSVLVLEARDRVGGRTYTIRNEHVDYVDVGGAYVGPTQNRILRLSKELGIETYKVNVSERLVQYVKGKTYPFRGAFPPVWNPIAYLDYNNLWRTIDNMGKEIPTDAPWEAQHADKWDKMTMKELIDKICWTKTARRFAYLFVNINVTSEPHEVSALWFLWYVKQCGGTTRIFSVTNGGQERKFVGGSGQVSERIMDLLGDQVKLNHPVTHVDQSSDNIIIETLNHEHYECKYVINAIPPTLTAKIHFRPELPAERNQLIQRLPMGAVIKCMMYYKEAFWKKKDYCGCMIIEDEDAPISITLDDTKPDGSLPAIMGFILARKADRLAKLHKEIRKKKICELYAKVLGSQEALHPVHYEEKNWCEEQYSGGCYTAYFPPGIMTQYGRVIRQPVGRIFFAGTETATKWSGYMEGAVEAGERAAREVLNGLGKVTEKDIWVQEPESKDVPAVEITHTFWERNLPSVSGLLKIIGFSTSVTALGFVLYKYKLLPRS
Regarding B2, in data set [2], the Km was 514 µM and the Vmax amounted to 0.301 µmol/min/mg.
